This passage reports MIC results from ChEMBL document CHEMBL2057135, “Synthesis, antitubercular and antimicrobial evaluation of 3-(4-chlorophenyl)-4-substituted pyrazole derivatives” (2012).

In brackets after ≈: the same amount, converted by molar mass.

Type in all cases: functional
Experiment [1] concerns Mycobacterium tuberculosis. The experiment is described as follows: Antitubercular activity against Mycobacterium tuberculosis H37Rv ATCC 27294 after 7 days by BACTEC method. Conditions: H37Rv ATCC 27294, 168 h. Put shortly:
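Screened in vitro against M. tuberculosis H37Rv in a modified BACTEC 460 radiometric system. Test compound stocks were made at 1 mg/ml in DMSO and filter-sterilised through 0.22 µm PTFE filters. MIC was read, with rifampin as the reference agent.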

Another experiment relates to Staphylococcus aureus. The experiment is described as follows: Antibacterial activity against Staphylococcus aureus ATCC 29213.
The subject of a further experiment is Aspergillus niger. Description: Antifungal activity against Aspergillus niger KCTC 1231 after 2 days. Conditions: KCTC 1231, 48 h.
The subject of the next experiment is Escherichia coli. Description: Antibacterial activity against Escherichia coli ATCC 25922.
Another experiment concerns Cryptococcus neoformans. Description: Antifungal activity against Cryptococcus neoformans KCCM 50564 after 1 day. To be noted: KCCM 50564, 24 h.
A further experiment deals with Aspergillus flavus. The experiment is described as follows: Antifungal activity against Aspergillus flavus KCCM 11899 after 2 days. To be noted: KCCM 11899, 48 h.
Another experiment deals with Pichia kudriavzevii. Description: Antifungal activity against Candida krusei KCCM 11655 after 1 day. Conditions: KCCM 11655, 24 h.

Turning to `COc1ccc([C@@H]2[C@@H](Cl)C(=O)N2NC(=O)c2cc(-c3ccc(Cl)cc3)n[nH]2)cc1OC` (racemic), the MIC (commonly the lowest concentration found to suppress growth) in experiment [1] was found to be 1.15 µg/mL (≈ 2.49 µM); with Staphylococcus aureus it was 0.05 µg/mL (≈ 0.108 µM); against Aspergillus niger, 12.5 µg/mL (≈ 27.1 µM); in the experiment with Escherichia coli it was 0.5 µg/mL (≈ 1.08 µM); with Cryptococcus neoformans, 3.2 µg/mL (≈ 6.94 µM); with Aspergillus flavus, 6.3 µg/mL (≈ 13.7 µM). In the experiment with Pichia kudriavzevii, the MIC came to 12.5 µg/mL (≈ 27.1 µM).

In the case of `O=C(NN1C(=O)[C@H](Cl)[C@H]1c1ccccc1O)c1cc(-c2ccc(Cl)cc2)n[nH]1` (racemic), the MIC was 0.35 µg/mL (≈ 0.839 µM) in experiment [1]; 0.125 µg/mL (≈ 0.3 µM) in the experiment with Staphylococcus aureus; 12.5 µg/mL (≈ 30 µM) against Aspergillus niger; 0.019 µg/mL (≈ 0.0455 µM) with Escherichia coli; 1.6 µg/mL (≈ 3.83 µM) with Cryptococcus neoformans; 12.5 µg/mL (≈ 30 µM) in the experiment with Aspergillus flavus. The same compound gave an MIC against Pichia kudriavzevii of 6.3 µg/mL (≈ 15.1 µM).

`COc1cc([C@@H]2[C@@H](Cl)C(=O)N2NC(=O)c2cc(-c3ccc(Cl)cc3)n[nH]2)ccc1O` (racemic): the MIC is 0.6 µg/mL (≈ 1.34 µM) in experiment [1]; 0.125 µg/mL (≈ 0.279 µM) with Staphylococcus aureus; 3.2 µg/mL (≈ 7.15 µM) against Aspergillus niger; 0.025 µg/mL (≈ 0.0559 µM) against Escherichia coli; 12.5 µg/mL (≈ 27.9 µM) with Cryptococcus neoformans; 25 µg/mL (≈ 55.9 µM) with Aspergillus flavus. Further, inhibition of growth in the experiment with Pichia kudriavzevii (MIC) required 1.6 µg/mL (≈ 3.58 µM).

Regarding `O=C(NN1C(=O)[C@H](Cl)[C@H]1c1ccc(Cl)cc1)c1cc(-c2ccc(Cl)cc2)n[nH]1` (racemic), the MIC in experiment [1] worked out at 1 µg/mL (≈ 2.3 µM); against Staphylococcus aureus it was 0.28 µg/mL (≈ 0.643 µM); against Aspergillus niger, 6.3 µg/mL (≈ 14.5 µM); against Escherichia coli, 0.01 µg/mL (≈ 0.023 µM); in the experiment with Cryptococcus neoformans, 1.6 µg/mL (≈ 3.67 µM); with Aspergillus flavus, 12.5 µg/mL (≈ 28.7 µM). The compound also registered an MIC in the experiment on Pichia kudriavzevii of 6.3 µg/mL (≈ 14.5 µM).

As for `O=C(NN1C(=O)CSC1c1ccccc1Cl)c1cc(-c2ccc(Cl)cc2)n[nH]1` (racemic), the MIC was 0.5 µg/mL (≈ 1.15 µM) in experiment [1]; 0.02 µg/mL (≈ 0.0462 µM) in the experiment with Staphylococcus aureus; 25 µg/mL (≈ 57.7 µM) in the experiment with Aspergillus niger; 0.048 µg/mL (≈ 0.111 µM) in the experiment with Escherichia coli; 1.6 µg/mL (≈ 3.69 µM) in the experiment with Cryptococcus neoformans; 50 µg/mL (≈ 115 µM) in the experiment with Aspergillus flavus. This compound also had an MIC with Pichia kudriavzevii of 12.5 µg/mL (≈ 28.8 µM).

Consider `O=C(NN1C(=O)[C@H](Cl)[C@H]1c1ccccc1)c1cc(-c2ccc(Cl)cc2)n[nH]1` (racemic), for which the MIC in experiment [1] was determined as 1.25 µg/mL (≈ 3.12 µM); against Staphylococcus aureus, 0.51 µg/mL (≈ 1.27 µM); with Aspergillus niger, 25 µg/mL (≈ 62.3 µM); against Escherichia coli, 0.48 µg/mL (≈ 1.2 µM); in the experiment on Cryptococcus neoformans, 50 µg/mL (≈ 125 µM); against Aspergillus flavus, 100 µg/mL (≈ 249 µM). In the experiment with Pichia kudriavzevii, this compound showed an MIC of 100 µg/mL (≈ 249 µM).
